pIC50: −log10 of the molar value.
Tests used:
RAW264.7 [1] = experiment: Inhibition of LPS-induced NO production in mouse RAW264.7 cells measured after 24 hrs; assay type: functional, cell-based
Procedure, shortened: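 RAW264.7 cells, harvested from 100 mm dishes, were seeded at 2 × 10^5 cells/well. They were pretreated with a range of sample concentrations for 30 min, then incubated 24 h with or without LPS at 1 µg/mL. Nitrite in the culture supernatant was measured by the Griess reaction, and IC50 was reported.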

RAW264.7 [2] = experiment: Cytotoxicity against mouse RAW264.7 cells at concentration required inhibit NO synthesis by MTT assay; assay type: cell-based

SMILES	pIC50 (RAW264.7 [1]; Mus musculus, RAW264.7, 24 h)	pIC50 (RAW264.7 [1]; raw264.7)	Activity (RAW264.7 [2])
C=C1C(=O)O[C@H]2C=C(CCC(C)=O)[C@H](C)C[C@H](OC(=O)CC)[C@H]12	4.88		Non-toxic
C=C1C(=O)O[C@H]2C[C@@H](C)[C@@H]3[C@@H](OC(C)=O)C[C@H](O)[C@@]3(C)C[C@H]12	6.60		Non-toxic
C=C1C(=O)O[C@H]2C[C@@H](C)[C@H]3[C@@H](OC(C)=O)C[C@@](C)(O)[C@@]34O[C@H]4[C@H]12	4.58		Non-toxic
C=C1C(=O)O[C@H]2C[C@@H](C)[C@@H]3[C@@H](OC(C)=O)C[C@H](O)[C@@]3(C)[C@@H](OC(C)=O)[C@H]12	6.96		Non-toxic
C=C1C[C@@H]2OC(=O)C(=C)[C@H]2C[C@@H]2[C@@H]1[C@@H](OC(C)=O)C[C@@]2(C)O (stereo in doubt; 5)			Non-toxic
C=C1C(=O)O[C@H]2C=C(C)[C@H]3[C@@H](OC(C)=O)C[C@@](C)(O)[C@@H]3C[C@H]12 (stereo in doubt; 9) [GAILLARDIN]		5.53	
N=C(N)NN [PIMAGEDINE]	5.57		
C=C1C(=O)O[C@H]2C[C@@H](C)[C@@H]3CC[C@H](O)[C@@]3(C)C[C@H]12 [PSEUDOGUAIANOLIDE]	7.00		Non-toxic
C=C1C(=O)O[C@@H]2C[C@H](C)C(CCC(C)=O)=CC[C@H]12 [TOMENTOSIN]	5.04		Non-toxic

Further lines, with some results ahead:

pIC50 (RAW264.7 [1]; Mus musculus, RAW264.7, 24 h)	pIC50 (RAW264.7 [1]; raw264.7)	SMILES	Activity (RAW264.7 [2])
4.88		C=C1C(=O)O[C@@H]2C[C@H](C)C(CCC(C)=O)=C[C@H](O)[C@H]12	Non-toxic
4.54		C=C1C(=O)O[C@H]2C=C(C)[C@@H]3CC[C@](C)(O)[C@@H]3C[C@H]12 [4-EPI-ISOINUVISCOLIDE]	Non-toxic
4.64		C[C@@H]1CC[C@@H]2[C@]3(O)[C@H]1CC[C@@]3(C)C[C@@]2(C)C(=O)O [BRITANLIN C]	Non-toxic
4.89		C[C@@H]1CC[C@H](O)[C@]2(O)CC[C@H](c3cc3=O)C[C@@]12C [INEARIIFOLIANONE]	Non-toxic
4.45		C=C1C(=O)O[C@H]2C[C@H](C)[C@@H]3CC(=O)C(C)=C3C[C@H]12 [XERANTOLIDE]	Non-toxic

— ChEMBL document CHEMBL1165997, “Sesquiterpenoids from Inula lineariifolia inhibit nitric oxide production” (J Nat Prod, 2010)
